Results as given in ChEMBL document CHEMBL1124386, “Selective thyromimetics. Cardiac-sparing thyroid hormone analogues containing 3'-arylmethyl substituents” (J Med Chem, 1989).
Converted amounts (≈) assume the structure as drawn. The source made the active and inactive calls. The rule behind the calls is not given here.

Assays:
Rattus norvegicus [1] = assay: In vivo binding affinity for 3,5,3'' triiodothyronine receptor of heart nuclei 1 hr after intravenous administration; assay type: organism-based
Rattus norvegicus [2] = assay: Potency for induction of GPDH (mitochondrial cytochrome C3-phosphoglycerate oxidoreductase) was measured 48 hours after single intramuscular injection relative to T3 in heart; assay type: functional
[3] = Binding affinity to the thyroid hormone receptor was determined in vitro in isolated nuclei of rat liver relative to 3,5,3' triiodothyronine; assay type: tissue-based
Rattus norvegicus [4] = assay: Potency for induction of GPDH (mitochondrial cytochrome C 3-phosphoglycerate oxidoreductase) was measured 48 hr after single im injection relative to T3 in liver; LM=low maximal response after 2 daily doses of 50 mg/kg; assay type: functional, organism-based; parameters: dose 50 mg/kg; conditions: filed as partial agonist
Rattus norvegicus [5] = species on record: Rattus norvegicus; assay: Selectivity ratio of ID50 in liver and heart
Outline: (§1)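 Liver/heart selectivity in rats, calculated as (relative ID50)liver divided by (relative ID50)heart, from in vivo nuclear binding 1 h after intravenous dosing.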

Rattus norvegicus [6] = assay: In vivo binding affinity for 3,5,3' triiodothyronine receptor of liver nuclei 1 hour after intravenous administration; assay type: organism-based
[7] = test system: Thyroid hormone receptor (Rattus norvegicus); assay: Binding affinity to thyroid hormone receptor, relative to 3,5,3' triiodothyronine receptor, in isolated nuclei of heart
Rattus norvegicus [8] = assay: Potency for induction of GPDH (mitochondrial cytochrome C3-phosphoglycerate oxidoreductase) was measured 48 hr after single im injection relative to T3 in heart; I=inactive after 2 daily doses of 50 mg/kg; assay type: functional, organism-based; parameters: dose 50 mg/kg
[9] = target: T1, Thyroid hormone receptor beta (Rattus norvegicus) (UniProt P18113); assay: Binding affinity to the receptor was determined in nuclei of liver In vivo 1 hour after intravenous administration relative to T3; assay type: organism-based
T1 sequence (whole entry): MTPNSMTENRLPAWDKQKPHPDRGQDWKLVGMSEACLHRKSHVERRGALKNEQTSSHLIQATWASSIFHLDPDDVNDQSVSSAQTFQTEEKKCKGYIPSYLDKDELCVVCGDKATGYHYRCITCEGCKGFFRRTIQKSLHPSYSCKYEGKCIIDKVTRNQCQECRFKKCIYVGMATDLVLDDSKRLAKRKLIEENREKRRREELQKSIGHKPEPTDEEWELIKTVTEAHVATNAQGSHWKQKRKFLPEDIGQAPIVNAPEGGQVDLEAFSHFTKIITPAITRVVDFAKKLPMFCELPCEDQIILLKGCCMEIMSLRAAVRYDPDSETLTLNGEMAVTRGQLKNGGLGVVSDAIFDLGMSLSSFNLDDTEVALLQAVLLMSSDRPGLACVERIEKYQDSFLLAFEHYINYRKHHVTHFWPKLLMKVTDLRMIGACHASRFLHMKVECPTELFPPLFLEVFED

[10] = target: T1, Thyroid hormone receptor beta (Rattus norvegicus); assay: Binding affinity to the receptor was determined in nuclei of heart in vivo 1 hour after intravenous administration relative to 3,5,3' triiodothyronine receptor
[11] = Selectivity, ratio between relative ID50 in liver and heart; outline: as §1
Rattus norvegicus [12] = assay: Potency for induction of GPDH (mitochondrial cytochrome C3-phosphoglycerate oxidoreductase) was measured 48 hours after single intramuscular injection relative to T3 in liver; assay type: functional
Rattus norvegicus [13] = assay: Potency for induction of GPDH (mitochondrial cytochrome C 3-phosphoglycerate oxidoreductase) was measured 48 hr after single im injection relative to T3 in heart; LM=low maximal response after 2 daily doses of 50 mg/kg; assay type: functional, organism-based; parameters: dose 50 mg/kg; conditions: filed as partial agonist
[14] = target: T1, Thyroid hormone receptor beta (Rattus norvegicus); assay: Binding affinity to the receptor was determined in nuclei of heart in vivo 1 hour after intravenous administration relative to T3; assay type: organism-based
[15] = target: T1, Thyroid hormone receptor beta (Rattus norvegicus); assay: Binding affinity to the receptor was determined in vitro in isolated nuclei of rat liver relative to T3; assay type: tissue-based
[16] = target: T1, Thyroid hormone receptor beta (Rattus norvegicus); assay: In vitro binding affinity to the receptor was determined in isolated nuclei of heart relative to T3
Rattus norvegicus [17] = assay: Percent increase in oxygen consumption after seven daily doses of test compound given perorally, with concentration of compound at 0.1 mg/kg; assay type: functional; conditions: dose 10 mg/kg; route oral; in the assay text read “10 mg/kg” for “0.1 mg/kg”
Outline: (§2)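 Euthyroid rats given seven daily doses, intramuscular or oral, by line; whole-body oxygen consumption measured as percent increase in metabolic rate.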

Rattus norvegicus [18] = assay: Percent increase in oxygen consumption after seven daily doses of test compound given intramuscularly, with concentration of compound at 3.3 mg/kg; assay type: functional; conditions: route intramuscular; outline: as §2
[19] = Aqueous solubility at 37 degree Celsius at pH 7.38; assay type: physicochemical
Outline: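 Solubility in aqueous medium at 37 °C, pH 7.38; given in units of ×10^5 mol/L.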

[20] = Partition coefficient at 25 degree Celsius in octanol/aqueous buffer at pH 6.02; assay type: physicochemical
Rattus norvegicus [21] = assay: Percent increase in oxygen consumption after seven daily doses of test compound given perorally, with concentration of compound at 5 mg/kg; assay type: functional; conditions: route oral; outline: as §2
[22] = target: T1, Thyroid hormone receptor beta (Rattus norvegicus); assay: Binding affinity to the receptor was determined in vivo in rat liver nuclei 1 h after intravenous administration relative to 3,5,3' triiodothyronine receptor
Rattus norvegicus [23] = assay: Potency for induction of GPDH (mitochondrial cytochrome C3-phosphoglycerate oxidoreductase) was measured 48 hr after single im injection relative to T3 in liver; I=inactive after 2 daily doses of 50 mg/kg; assay type: functional, organism-based; parameters: dose 50 mg/kg
Rattus norvegicus [24] = assay: Percent increase in oxygen consumption after seven daily doses of test compound given perorally; I is inactive after 2 daily doses of 50 mg/kg; assay type: functional, organism-based; parameters: dose 50 mg/kg; outline: as §2
Rattus norvegicus [25] = assay: Potency for induction of GPDH (mitochondrial cytochrome C3-phosphoglycerate oxidoreductase) was measured 48 hours after single intramuscular injection relative to T3 in liver; LM is low maximal response after 2 daily doses of 50 mg/kg; assay type: functional
[26] = target: T1, Thyroid hormone receptor beta (Rattus norvegicus); assay: Binding affinity to the receptor was determined in isolated nuclei of heart in vitro relative to 3,5,3' triiodothyronine receptor
[27] = target: T1, Thyroid hormone receptor beta (Rattus norvegicus); assay: Binding affinity to the receptor was determined in nuclei of liver In vivo 1 hour after intravenous administration relative to 3,5,3' triiodothyronine receptor; assay type: organism-based
[28] = target: T1, Thyroid hormone receptor beta (Rattus norvegicus); assay: Selectivity, ratio of relative ID50 in liver and heart; outline: as §1
Rattus norvegicus [29] = assay: Potency for induction of GPDH was measured 48 hr after single intramuscular injection relative to T3 in lheart; LM=low maximal response after 2 daily doses of 50 mg/kg; assay type: functional, organism-based; parameters: dose 50 mg/kg; conditions: filed as partial agonist

Row | Structure (SMILES) | Relative IC50 [3] | Ratio (Rattus norvegicus [5]) | Relative IC50 [7] | Ratio [11] | Relative ID50 (Rattus norvegicus [1]) | Relative ED50 (Rattus norvegicus [4]) | Relative ID50 (Rattus norvegicus [6]) | Relative ED50 (Rattus norvegicus [8]) | Relative ED50 (Rattus norvegicus [12]) | further results
1 | N[C@@H](Cc1cc(I)c(Oc2ccc(O)c(Cc3ccccc3)c2)c(I)c1)C(=O)O | 15 | – | – | 17 | – | – | – | – | 2.2 | Relative ED50 (Rattus norvegicus [2]): 0.5; Relative ID50 [9]: 5.1; Relative ID50 [10]: 0.3
2 | O=C(O)CCc1cc(Br)c(Oc2ccc(O)c(Cc3ccc(O)nc3)c2)c(Br)c1 | – | – | – | – | – | – | – | – | 2 | Relative ID50 [14]: 4.2; Relative IC50 [15]: 31.6; Relative ED50 (Rattus norvegicus [2]): 0.04; Relative IC50 [16]: 33.2
3 | Cc1cc(O)c(Cc2ccc(O)nc2)cc1Oc1c(I)cc(C[C@H](N)C(=O)O)cc1I | 0.028 | – | – | – | – | – | – | – | – | –
4 | Cn1cc(Cc2cc(Oc3c(I)cc(C[C@H](N)C(=O)O)cc3I)ccc2O)ccc1=O | 0.76 | – | – | 74.1 | – | Partial agonist | – | inactive | – | –
5 | N[C@@H](Cc1cc(I)c(Oc2ccc(O)c(Cc3cnc(O)nc3)c2)c(I)c1)C(=O)O | – | – | – | 45.2 | – | – | – | inactive | – | Relative ID50 [22]: 0.28; Relative IC50 [15]: 0.15; Relative ED50 (Rattus norvegicus [23]): inactive; Relative IC50 [16]: 0.58
6 | N[C@H](Cc1cc(I)c(Oc2ccc(O)c(Cc3ccc(O)nc3)c2)c(I)c1)C(=O)O | 1.1 | – | 1.9 | – | – | – | – | inactive | 1 | % increase O2 consumption (Rattus norvegicus [24]): inactive
7 | Nc1ccc(Cc2cc(Oc3c(I)cc(C[C@H](N)C(=O)O)cc3I)ccc2O)cc1 | 0.63 | 9.13 | 1.1 | – | 0.023 | – | 0.21 | inactive | – | Relative ED50 (Rattus norvegicus [23]): inactive
8 | CC(C)c1cc(Cc2cc(Oc3c(I)cc(C[C@H](N)C(=O)O)cc3I)ccc2O)ccc1O | 0.67 | 1 | 4.4 | – | 0.11 | Partial agonist | 0.11 | – | – | Relative ED50 (Rattus norvegicus [13]): Partial agonist
9 | Cc1cc(Cc2cc(Oc3c(I)cc(C[C@H](N)C(=O)O)cc3I)ccc2O)ccc1O | 7.4 | 3.5 | 9.7 | – | 0.1 | Partial agonist | 0.35 | inactive | – | –
10 | N[C@@H](Cc1cc(I)c(Oc2ccc(O)c(Cc3ccnc(O)c3)c2)c(I)c1)C(=O)O | – | – | – | 20 | – | Partial agonist | – | inactive | – | Relative ID50 [22]: 0.07; Relative IC50 [15]: 0.042
11 | N[C@@H](Cc1cc(I)c(Oc2ccc(O)c(Cc3ccc(O)c(Cl)c3)c2)c(I)c1)C(=O)O | 5.9 | 1 | 15 | – | 0.07 | Partial agonist | 0.07 | inactive | – | –

Now from value to compound, other results behind:

Row | Relative IC50 [3] | Ratio (Rattus norvegicus [5]) | Relative IC50 [7] | Ratio [11] | Structure (SMILES) | Relative ID50 (Rattus norvegicus [1]) | Relative ED50 (Rattus norvegicus [4]) | Relative ID50 (Rattus norvegicus [6]) | Relative ED50 (Rattus norvegicus [8]) | Relative ED50 (Rattus norvegicus [12]) | further results
12 | 20 | 13.8 | 64 | – | N[C@@H](Cc1cc(I)c(Oc2ccc(O)c(Cc3ccc([N+](=O)[O-])cc3)c2)c(I)c1)C(=O)O | 0.71 | Partial agonist | 9.8 | – | – | Relative ED50 (Rattus norvegicus [2]): 0.9
13 | 31 | 1.62 | 31 | – | N[C@@H](Cc1cc(I)c(Oc2ccc(O)c(Cc3ccc(O)c(F)c3)c2)c(I)c1)C(=O)O | 0.37 | Partial agonist | 0.6 | inactive | – | –
14 | 8.5 | 4.38 | 15 | – | N[C@@H](Cc1cc(I)c(Oc2ccc(O)c(Cc3ccncc3)c2)c(I)c1)C(=O)O | 1.6 | Partial agonist | 7 | – | – | Relative ED50 (Rattus norvegicus [13]): Partial agonist
15 | 20 | 12.4 | 15 | – | N[C@@H](Cc1cc(I)c(Oc2ccc(O)c(Cc3ccc(O)cn3)c2)c(I)c1)C(=O)O | 2.5 | – | 31 | – | 1.7 | Relative ED50 (Rattus norvegicus [13]): Partial agonist
16 | 0.96 | 4.44 | 3.5 | – | N[C@@H](Cc1cc(I)c(Oc2ccc(O)c(Cc3ccccn3)c2)c(I)c1)C(=O)O | 0.54 | – | 2.4 | – | – | Relative ED50 (Rattus norvegicus [13]): Partial agonist
17 | 2 | 95 | 4 | – | N[C@@H](Cc1cc(I)c(Oc2ccc(O)c(Cc3ccc(O)nn3)c2)c(I)c1)C(=O)O | 0.4 | – | 38 | – | 2.4 | Increase (Rattus norvegicus [17]): 20%; Relative ED50 (Rattus norvegicus [2]): <0.1; Increase (Rattus norvegicus [18]): 19%
18 | 0.49 | – | 0.53 | – | N[C@@H](Cc1cc(Cl)c(Oc2ccc(O)c(Cc3ccc(O)nc3)c2)c(Cl)c1)C(=O)O | 0.5 | – | 13 | – | 1.2 | solubility [19]: 100 µM (≈ 44.9 µg/mL); Increase (Rattus norvegicus [18]): 26%; logD [20]: 0.6; Increase (Rattus norvegicus [21]): 31%; Relative ED50 (Rattus norvegicus [13]): Partial agonist
19 | 0.25 | 208 | 0.4 | – | N[C@@H](Cc1cc(I)c(Oc2ccc(O)c(Cn3ccc(=O)cc3)c2)c(I)c1)C(=O)O | 0.013 | – | 2.7 | inactive | 1.4 | –
20 | 60 | – | – | – | N[C@@H](Cc1cc(I)c(Oc2ccc(O)c(Cc3ccc(F)cc3)c2)c(I)c1)C(=O)O | – | – | – | – | – | Relative ED50 (Rattus norvegicus [25]): 5.7; Relative ED50 (Rattus norvegicus [2]): 3.7; Relative IC50 [26]: 43; Relative ID50 [27]: 98; Ratio [28]: 11.4; Relative ID50 [10]: 8.6
21 | 17 | – | – | 27.1 | N[C@@H](Cc1cc(I)c(Oc2ccc(O)c(Cc3ccc(O)cc3)c2)c(I)c1)C(=O)O | – | – | – | – | – | Relative ED50 (Rattus norvegicus [25]): 2.2; Relative ED50 (Rattus norvegicus [2]): <0.1; Relative ID50 [9]: 19
22 | 0.81 | – | – | 1 | N[C@@H](Cc1cc(I)c(Oc2ccc(O)c(Cc3ccccc3O)c2)c(I)c1)C(=O)O | – | Partial agonist | – | – | – | Relative ID50 [9]: 0.024; Relative ED50 (Rattus norvegicus [29]): Partial agonist; Relative ID50 [10]: 0.024
23 | 13 | – | – | 27.7 | N#Cc1ccc(Cc2cc(Oc3c(I)cc(C[C@H](N)C(=O)O)cc3I)ccc2O)cc1 | – | Partial agonist | – | inactive | – | Relative ID50 [9]: 6.1; Relative ID50 [10]: 0.22
